From ChEMBL document CHEMBL3407395, “Synthesis, characterization, and optimization for in vivo delivery of a nonselective isopeptidase inhibitor as new antineoplastic agent” (J Med Chem, 2015)
The source made the active and inactive calls. No cut-off for these calls is given here.

Experiments:
U-87 MG = experiment: Induction of necrosis in human U87MG cells at 0.6 to 10 uM after 24 hrs by trypan blue assay; type: functional, cell-based; conditions: U-87MG ATCC
In short: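 U87MG cells treated 24 h at the indicated concentrations. Death scored as percent trypan blue-positive cells. Caspase activity measured in parallel with a rhodamine 110 bis-(N-Z-DEVD amide) fluorogenic substrate and read in relative fluorescence units.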

T98G = experiment: Induction of apoptosis in human T98G cells assessed as caspase activation at 0.6 to 10 uM after 24 hrs by rhodamine-based fluorescence assay; type: functional, cell-based
In short: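 U87MG or T98G cells exposed 24 h to the listed concentrations. Caspase activity was read as relative fluorescence units from the rhodamine 110 bis-(N-Z-L-aspartyl-L-glutamyl-L-valyl-aspartic acid amide) fluorogenic substrate.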

[1] = biological target: Ubiquitin carboxyl-terminal hydrolase isozyme L1 (Homo sapiens) (UniProt P09936); experiment: Inhibition of GST-tagged recombinant full-length UCHL1 (unknown origin) expressed in bacteria using Ub-AMC as substrate preincubated for 30 mins before substrate addition measured after 60 mins by fluorescence assay
In short: (§1)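 Purified isopeptidase activity was measured with ubiquitin-AMC as fluorogenic substrate; IC50 was derived from inhibition.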

A549 = experiment: Induction of cell death in human A549 cells assessed as stabilization of p53 at 2.5 to 10 uM after 24 hrs by immunoblot assay; type: functional, cell-based
In short: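 A549 cells dosed at three levels (2.5, 5, 10 µM or 1, 2.5, 5 µM depending on inhibitor); lysates made after 24 h. Immunoblots probed poly-ubiquitin, p53 and Noxa, quantified by densitometry; mean of two experiments.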

A-375 = experiment: Cytotoxicity against human A375 cells after 48 hrs by resazurin assay; type: functional, cell-based; conditions: A-375, 48 h
[2] = biological target: T1, Ubiquitin carboxyl-terminal hydrolase isozyme L5 (Homo sapiens, UniProt Q9Y5K5); experiment: Inhibition of GST-tagged UCHL5 (unknown origin) using Ub-AMC as substrate preincubated for 30 mins before substrate addition measured after 60 mins by fluorescence assay; in short: as §1
T1 sequence (Q9Y5K5 whole entry): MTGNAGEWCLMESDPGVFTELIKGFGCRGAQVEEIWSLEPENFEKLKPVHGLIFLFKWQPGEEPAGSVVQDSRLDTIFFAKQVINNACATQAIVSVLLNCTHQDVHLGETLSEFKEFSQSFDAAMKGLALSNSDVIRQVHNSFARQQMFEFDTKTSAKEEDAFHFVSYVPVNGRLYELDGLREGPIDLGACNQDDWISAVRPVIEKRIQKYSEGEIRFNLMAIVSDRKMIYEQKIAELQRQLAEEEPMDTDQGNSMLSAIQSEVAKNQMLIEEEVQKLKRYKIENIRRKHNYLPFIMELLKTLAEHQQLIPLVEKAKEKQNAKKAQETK

HT-29 = experiment: Cytotoxicity against human HT-29 cells after 48 hrs by resazurin assay; type: functional, cell-based; conditions: HT-29, 48 h

Sequence of Ubiquitin carboxyl-terminal hydrolase isozyme L1 (Homo sapiens) (P09936 whole entry, looked up): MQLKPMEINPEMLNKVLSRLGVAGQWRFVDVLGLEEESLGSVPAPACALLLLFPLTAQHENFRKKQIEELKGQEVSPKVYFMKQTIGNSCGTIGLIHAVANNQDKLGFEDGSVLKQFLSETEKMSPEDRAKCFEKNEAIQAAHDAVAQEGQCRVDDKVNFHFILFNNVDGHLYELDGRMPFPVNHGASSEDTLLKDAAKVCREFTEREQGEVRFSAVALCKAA

SMILES: O=C1/C(=C/c2ccc([N+](=O)[O-])cc2)CC(O)C/C1=C\c1ccc([N+](=O)[O-])cc1 (configuration not stated)
- Activity (U-87 MG): Active
- Activity (T98G): Active
- inhibition [1]: inactive
- Activity (A549): Active
- IC50 (A-375): 6.1 µM
- IC50 [2]: 43 µM
- IC50 (HT-29): 7.6 µM
